Source: ChEMBL document CHEMBL1138335, “New N-arachidonoylserotonin analogues with potential "dual" mechanism of action against pain” (J Med Chem, 2007)
Activity calls are given as the source filed them. The calls are words filed in the database; no cut-off is given here.

Experiments:
[1] = target: T1, Fatty-acid amide hydrolase 1 (Rattus norvegicus, UniProt P97612); assay: Inhibition of rat brain FAAH assessed by measuring [14C]anandamide hydrolysis after 30 mins
T1 sequence (P97612 whole entry): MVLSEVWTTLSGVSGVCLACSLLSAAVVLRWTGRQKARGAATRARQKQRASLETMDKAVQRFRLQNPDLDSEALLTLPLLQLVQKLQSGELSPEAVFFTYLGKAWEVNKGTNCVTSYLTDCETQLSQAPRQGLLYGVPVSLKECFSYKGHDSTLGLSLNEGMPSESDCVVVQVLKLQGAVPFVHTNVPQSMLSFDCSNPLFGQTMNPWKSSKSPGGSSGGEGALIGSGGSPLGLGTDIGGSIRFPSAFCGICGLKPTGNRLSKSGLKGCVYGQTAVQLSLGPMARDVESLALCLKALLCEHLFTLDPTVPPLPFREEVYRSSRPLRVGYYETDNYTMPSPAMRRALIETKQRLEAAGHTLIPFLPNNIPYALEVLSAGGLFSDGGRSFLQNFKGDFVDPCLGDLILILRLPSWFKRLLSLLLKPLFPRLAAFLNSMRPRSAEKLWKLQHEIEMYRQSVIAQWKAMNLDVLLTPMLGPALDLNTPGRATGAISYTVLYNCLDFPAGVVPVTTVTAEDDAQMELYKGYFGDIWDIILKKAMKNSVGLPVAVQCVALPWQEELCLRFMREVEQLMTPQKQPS

[2] = target: Transient receptor potential cation channel subfamily V member 1 (Homo sapiens, UniProt Q8NER1); assay: Antagonist activity at human recombinant TRPV1 receptor expressed in HEK293 cells assessed as inhibition of capsaicin-induced intracellular calcium elevation; assay type: functional, cell-based
Outline: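 Stably transfected HEK293 cells grown in MEM with nonessential amino acids, 10% FCS, 0.2 mM glutamine, 37 °C. Plated on poly-L-lysine a day before. Loaded 2 h at 25 °C with 4 µM Fluo-3 AM, washed, trypsinized, resuspended in Tyrode pH 7.4.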

[3] = test system: RBL-2H3; assay: Inhibition of anandamide uptake in RBL-2H3 cells upto 25 uM after 5 mins by anandamide membrane transport assay; assay type: functional, cell-based; details: Rattus norvegicus
[4] = test system: Mus musculus; assay: Antinociceptive activity in ip dosed mouse assessed as inhibition of formalin-induced hyperalgesia; assay type: functional, organism-based
Outline: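 Mice given compound ip 15 min before 1.25% formalin into the dorsal hind paw (n = 8–10 per group). Doses were 0.3–5 or 1–10 mg/kg. Some groups also got AM251 or AM630 (3 mg/kg ip) or I-RTX (0.1–0.2 mg/kg ip) 5 min earlier. Lifting, licking, flinching and similar behaviour timed every 5 min for 60 min. IC50 estimated at 40 min post-formalin.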

[5] = target: T2, Fatty-acid amide hydrolase 1 (Rattus norvegicus) (UniProt P97612); details: at 50 µM
T2 sequence (whole entry): T1 sequence (P97612 whole entry)

Sequence of Transient receptor potential cation channel subfamily V member 1 (Q8NER1 whole entry): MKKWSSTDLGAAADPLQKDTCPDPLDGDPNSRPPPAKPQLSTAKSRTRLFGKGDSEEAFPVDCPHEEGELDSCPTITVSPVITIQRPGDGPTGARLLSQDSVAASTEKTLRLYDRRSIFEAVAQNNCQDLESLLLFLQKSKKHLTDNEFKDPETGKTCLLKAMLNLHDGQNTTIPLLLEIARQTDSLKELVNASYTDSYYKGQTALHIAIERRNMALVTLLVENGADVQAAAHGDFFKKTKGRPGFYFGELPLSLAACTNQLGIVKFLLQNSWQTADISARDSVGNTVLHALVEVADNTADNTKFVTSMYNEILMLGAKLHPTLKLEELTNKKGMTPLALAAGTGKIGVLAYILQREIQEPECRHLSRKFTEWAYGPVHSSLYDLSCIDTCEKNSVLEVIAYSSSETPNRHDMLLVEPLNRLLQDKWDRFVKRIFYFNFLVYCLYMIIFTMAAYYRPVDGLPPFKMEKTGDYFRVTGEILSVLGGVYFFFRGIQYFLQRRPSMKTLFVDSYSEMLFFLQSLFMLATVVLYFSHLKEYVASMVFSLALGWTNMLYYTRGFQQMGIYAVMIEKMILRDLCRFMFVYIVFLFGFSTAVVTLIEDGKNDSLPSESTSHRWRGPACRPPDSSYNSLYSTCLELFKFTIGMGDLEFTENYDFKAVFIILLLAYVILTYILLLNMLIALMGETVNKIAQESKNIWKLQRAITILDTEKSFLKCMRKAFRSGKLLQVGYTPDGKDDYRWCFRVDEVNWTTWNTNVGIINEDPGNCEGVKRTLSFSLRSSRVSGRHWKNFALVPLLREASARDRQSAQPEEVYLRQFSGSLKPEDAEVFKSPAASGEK

Structure (SMILES)	IC50 [1] [µM]	IC50 [2] [µM]	Activity [3]	IC50 [4] [mg/kg]	inhibition [5] [%]
CCCCC/C=C\C/C=C\C/C=C\CCCCC(=O)NCCc1c[nH]c2ccc(O)cc12	10	0.95	–	–	–
O=C(CCCCCCCCc1ccccc1)NCCc1c[nH]c2ccc(O)cc12	30	0.68	–	–	–
O=C(NCCc1ccc(-c2ccccc2)cc1)NCCc1c[nH]c2ccc(O)cc12	> 50	> 10	–	–	–
CCCCCc1cccc(NC(=O)NCCc2c[nH]c3ccc(O)cc23)c1	> 50	2.63	–	–	–
O=C(CCCCCCc1ccccc1)NCCc1c[nH]c2ccc(O)cc12	> 50	9.12	–	–	–
CCCCCc1cccc(OC(=O)NCCc2c[nH]c3ccc(O)cc23)c1	3.6	2.4	inactive	–	–
O=C(NCCc1c[nH]c2ccc(O)cc12)Oc1ccc(I)cc1	5	> 10	–	–	–
CCCCCc1cccc(CC(=O)NCCc2c[nH]c3ccc(O)cc23)c1	> 50	0.24	–	–	–
CCCCCc1ccc2ccc(CCCC(=O)NCCc3c[nH]c4ccc(O)cc34)cc2c1	50	> 10	–	–	–
O=C(NCCc1ccc(Cl)cc1)NCCc1c[nH]c2ccc(O)cc12	> 50	> 10	–	–	–
O=C(NCCc1c[nH]c2ccc(O)cc12)Oc1ccc(Cl)cc1	6.8	> 10	–	–	–
CCCCC/C=C\C/C=C\CCCCCCCCOC(=O)NCCc1c[nH]c2ccc(O)cc12	> 50	> 10	–	–	–
CCCCC/C=C\C/C=C\C/C=C\C/C=C\CCCCOC(=O)NCCc1c[nH]c2ccc(O)cc12	> 50	2.82	–	–	–
O=C(NCCc1c[nH]c2ccc(O)cc12)Oc1cccc(C(F)(F)F)c1	2.2	> 10	–	–	–
CCCCC/C=C\C/C=C\CCCCCCCC(=O)NCCc1c[nH]c2ccc(O)cc12	30	1.82	–	–	–
CCCCCc1cccc(-c2cccc(CCCC(=O)NCCc3c[nH]c4ccc(O)cc34)c2)c1	50	> 10	–	–	–
CCCCC/C=C\C/C=C\C/C=C\CCCCCOC(=O)NCCc1c[nH]c2ccc(O)cc12	> 50	> 10	–	–	–
O=C(NCCc1c[nH]c2ccc(O)cc12)Oc1cccc(Cl)c1	1.9	> 10	–	–	–
CC(C)(C)c1ccc(OC(=O)NCCc2c[nH]c3ccc(O)cc23)cc1	> 10	5.25	–	–	–
CC/C=C\C/C=C\C/C=C\CCCCCCCCOC(=O)NCCc1c[nH]c2ccc(O)cc12	> 50	> 10	–	–	–

Structure (SMILES)	IC50 [1] [µM]	IC50 [2] [µM]	Activity [3]	IC50 [4] [mg/kg]	inhibition [5] [%]
CC/C=C\C/C=C\C/C=C\CCCCCCCC(=O)NCCc1c[nH]c2ccc(O)cc12	10	0.47	–	–	–
O=C(Cc1cccc(-c2ccccc2)c1)NCCc1c[nH]c2ccc(O)cc12	> 50	0.43	–	5	–
CCCCCCCCCCC(=O)NCCc1c[nH]c2ccc(O)cc12	> 50	0.76	–	–	–
O=C(NCCc1ccccc1)NCCc1c[nH]c2ccc(O)cc12	> 50	> 10	–	–	–
O=C(NCCc1c[nH]c2ccc(O)cc12)Oc1ccc2ccccc2c1	10	> 10	inactive	–	–
O=C(NCCc1c[nH]c2ccc(O)cc12)Oc1ccc(C(F)(F)F)cc1	6.4	> 10	–	–	–
O=C(NCCc1c[nH]c2ccc(O)cc12)Oc1ccc(OCc2ccccc2)cc1	1.17	> 10	inactive	–	–
CCCCCCCC/C=C\CCCCCCCC(=O)NCCc1c[nH]c2ccc(O)cc12	> 50	2.57	–	–	–
CCCCC/C=C\C/C=C\C/C=C\C/C=C\CCCC(=O)NCCc1c[nH]c2ccc(O)cc12	8	0.27	–	0.5	–
O=C(CCCCC1CCSS1)NCCc1c[nH]c2ccc(O)cc12 (racemic)	> 50	> 10	–	–	–
C=C(C)[C@]12C[C@@H](C)[C@@]34O[C@](Cc5ccccc5)(O[C@@H]1[C@@H]3C=C(COC(=O)Cc1cc(I)c(O)c(OC)c1)C[C@]1(O)C(=O)C(C)=C[C@@H]41)O2	–	–	–	–	< 10
O=C(NCCc1ccc(Oc2ccccc2)cc1)NCCc1c[nH]c2ccc(O)cc12	> 50	> 10	–	–	–
CCCCCCCCCCCC(=O)NCCc1c[nH]c2ccc(O)cc12	> 50	0.74	–	–	–
CC(C)(C)c1ccc(CNC(=O)NCCc2c[nH]c3ccc(O)cc23)cc1	50	3.8	–	–	–
O=C(NCCc1c[nH]c2ccc(O)cc12)Nc1cccc(-c2ccccc2)c1	> 50	0.72	–	–	–
O=C(CCCCCCCc1ccccc1)NCCc1c[nH]c2ccc(O)cc12	34	2.13	–	–	–
CC(C)(C)c1cccc(OC(=O)NCCc2c[nH]c3ccc(O)cc23)c1	3.7	> 10	–	–	–
O=C(NCCc1c[nH]c2ccc(O)cc12)Oc1cccc(-c2ccccc2)c1	0.5	> 10	inactive	4	–
O=C(NCCc1c[nH]c2ccc(O)cc12)Oc1cccc(I)c1	1.8	> 10	–	–	–
